Legend:
[1] = molecular target: Adenosine receptor A2a (Homo sapiens) (UniProt P29274); assay: Inhibition of [3H]CGS21680 binding to human adenosine A2A receptor at 0.1 umol/L by scintillation counting
In short: (§1)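 Membranes from cells transfected with human A2A receptor, diluted 20-fold in 50 mmol/L Tris pH 7.4 with 120 mmol/L NaCl, 5 mmol/L KCl, 10 mmol/L MgCl2, 2 mmol/L CaCl2 and 2 U/mL adenosine deaminase. Incubated with [3H]CGS21680 (final 75 nmol/L) and test drug, 25 °C for 90 min. Filtered through 0.5% polyethyleneimine-treated filters, then scintillation counted. Nonspecific binding with 50 µmol/L NECA. Triplicate average.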

Mus musculus = assay: Antiparkinsonian effect in mouse assessed as inhibition of CGS-21680-induced catalepsy at 10 mg/kg, po; format: functional
In short: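 Compounds were given orally at 10 mg/kg to mice. Catalepsy was induced with CGS, and inhibition of catalepsy is expressed as %.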

[2] = molecular target: Adenosine receptor A2a (Homo sapiens) (UniProt P29274); assay: Inhibition of [3H]CGS21680 binding to human adenosine A2A receptor at 0.01 umol/L by scintillation counting; in short: as §1
[3] = molecular target: Adenosine receptor A2a (Homo sapiens) (UniProt P29274); assay: Inhibition of [3H]CGS21680 binding to human adenosine A2A receptor at 1 umol/L by scintillation counting; in short: as §1
[4] = molecular target: T1, Adenosine receptor A1 (Homo sapiens) (UniProt P30542); assay: Antagonist activity at human adenosine A1 receptor at 10 umol/L; format: functional
T1 sequence (whole entry): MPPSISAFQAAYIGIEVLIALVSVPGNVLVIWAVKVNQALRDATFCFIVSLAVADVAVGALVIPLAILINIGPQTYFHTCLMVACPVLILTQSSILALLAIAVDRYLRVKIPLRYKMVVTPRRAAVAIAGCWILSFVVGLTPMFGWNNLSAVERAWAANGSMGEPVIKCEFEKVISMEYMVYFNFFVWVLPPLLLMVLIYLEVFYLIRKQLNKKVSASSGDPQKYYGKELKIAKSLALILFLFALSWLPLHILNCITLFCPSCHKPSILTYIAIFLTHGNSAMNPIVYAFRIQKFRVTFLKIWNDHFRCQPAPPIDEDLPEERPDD

[5] = molecular target: T2, Adenosine receptor A2b (Homo sapiens) (UniProt P29275); assay: Antagonist activity at human adenosine A2B receptor at 10 umol/L; format: functional
T2 sequence (whole entry): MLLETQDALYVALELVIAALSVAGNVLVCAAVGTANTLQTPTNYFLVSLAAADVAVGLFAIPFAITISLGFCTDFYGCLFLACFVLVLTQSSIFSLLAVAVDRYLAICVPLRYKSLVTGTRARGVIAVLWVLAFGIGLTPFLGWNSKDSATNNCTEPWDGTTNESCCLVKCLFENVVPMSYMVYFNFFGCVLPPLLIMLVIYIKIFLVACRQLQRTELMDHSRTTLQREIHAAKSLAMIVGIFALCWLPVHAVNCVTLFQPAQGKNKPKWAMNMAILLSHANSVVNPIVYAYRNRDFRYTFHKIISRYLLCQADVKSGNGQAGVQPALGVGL

[6] = molecular target: T1, Adenosine receptor A1 (Homo sapiens); assay: Antagonist activity at human adenosine A1 receptor at 1 umol/L; format: functional
[7] = Intrinsic clearance in rat liver microsomes; format: ADME, Microsome
In short: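 Rat liver microsomal incubations gave the apparent intrinsic clearance (CL_int). This was corrected for the free fraction of compound in the incubation to give CL_int/f_m.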

[8] = molecular target: T2, Adenosine receptor A2b (Homo sapiens); assay: Antagonist activity at human adenosine A2B receptor at 1 umol/L; format: functional

Adenosine receptor A2a (Homo sapiens), sequence (P29274 whole entry): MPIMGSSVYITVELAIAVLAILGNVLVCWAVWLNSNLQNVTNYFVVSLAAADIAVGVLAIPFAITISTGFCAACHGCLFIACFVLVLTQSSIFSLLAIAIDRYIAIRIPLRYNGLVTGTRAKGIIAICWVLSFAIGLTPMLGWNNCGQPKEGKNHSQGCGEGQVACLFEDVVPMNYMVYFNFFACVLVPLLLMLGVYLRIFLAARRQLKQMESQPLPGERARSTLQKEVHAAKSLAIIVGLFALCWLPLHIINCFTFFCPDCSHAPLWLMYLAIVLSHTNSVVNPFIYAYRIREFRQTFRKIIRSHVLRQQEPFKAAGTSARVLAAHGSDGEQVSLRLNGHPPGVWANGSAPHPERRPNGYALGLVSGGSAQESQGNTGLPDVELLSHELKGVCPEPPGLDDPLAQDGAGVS

| SMILES | inhibition [1] [%] | inhibition in vivo at 10 mg/kg (Mus musculus) [%] | inhibition [2] [%] | inhibition [3] [%] | inhibition [4] [%] | inhibition [5] [%] | inhibition [6] [%] | CLint scaled [7] [mL/min/kg] | inhibition [8] [%] |
| --- | --- | --- | --- | --- | --- | --- | --- | --- | --- |
| COC(=O)c1ccc(OC)c2oc(C(=O)Nc3ccc(Cn4ccnc4)cc3)cc12 | 80 | 0 | 40 | 98 |  |  |  |  |  |
| COc1ccc(-c2ccccc2)c2cc(C(=O)Nc3ccncc3)sc12 | 31 |  | 11 |  |  |  |  |  |  |
| COc1ccc(-c2ccccc2)c2cc(C(=O)Nc3ccc(Cn4ccnc4)cc3)oc12 | 64 | 12 | 24 | 95 | 10 | 1 | 9 | 2600 | 1 |
| COc1ccc(-c2ccc(Cl)cc2)c2cc(C(=O)Nc3ccncc3)oc12 | 28 |  | 18 |  |  |  |  |  |  |
| COc1ccc(-c2csc(-c3ccc(C)nc3)n2)c2cc(C(=O)Nc3ccc(F)cc3)oc12 | 6 |  | 17 | 4 |  |  |  |  |  |
| COc1ccc(-c2ccccc2)c2cc(NC(C)=O)oc12 | 91 | 28 | 62 |  |  |  |  |  |  |
| COC(=O)c1ccc(OC)c2oc(C(=O)Nc3ccc(OC)cc3)cc12 | 53 |  |  | 91 |  |  |  |  |  |
| COc1ccc(-c2ccccc2)c2cc(C(=O)Nc3ccc(F)cc3)oc12 | 49 |  | 13 | 67 |  |  |  |  |  |
| COC(=O)c1ccc(OC)c2oc(C(=O)Nc3ccccc3)cc12 | 49 |  | 6 | 86 |  |  |  | 758 |  |
| COC(=O)c1ccc(OC)c2oc(C(=O)Nc3ccc(Cl)cc3)cc12 | 43 |  | 1 | 77 |  |  |  |  |  |
| COc1ccc(-c2ccccc2)c2cc(NC(=O)Oc3ccc(F)cc3)oc12 | 32 |  | 11 |  |  |  |  |  |  |
| COC(=O)Nc1cc2c(-c3ccccc3)ccc(OC)c2o1 | 85 | 86 | 28 |  |  |  |  |  |  |
| COc1ccc(-c2ccccc2)c2cc(C(=O)NN3CCOCC3)oc12 | 81 | 78 | 39 | 103 | 82 | 98 | 37 | 20.3 | 81 |
| COc1ccc(-c2ccccc2)c2cc(C(=O)Nc3ccncc3)oc12 |  | 40 |  | 100 | 77 | 58 | 20 | 580 | 21 |
| COc1ccc(-c2ccc(OC)c3oc(C(=O)Nc4ccc(Cn5ccnc5)cc4)cc23)cc1 | 63 | 54 | 24 | 90 |  | 4 | -4 |  |  |
| CNC(=O)c1cc2c(-c3ccccc3)ccc(OC)c2o1 | 88 | 18 | 57 |  |  |  |  |  |  |
| COc1ccc(-c2csc(-c3ccc(C)nc3)n2)c2cc(C(=O)Nc3ccc(Cn4ccnc4)cc3)oc12 | 23 |  | 12 | 20 |  |  |  |  |  |
| COc1ccc(-c2csc(C)n2)c2cc(C(=O)Nc3ccc(F)cc3)oc12 | 15 |  | 1 | 60 |  |  |  |  |  |
| COc1ccc(-c2ccccc2)c2cc(NC(=O)Oc3ccccc3)oc12 | 65 | 34 | 23 |  |  |  |  |  |  |
| COc1ccc(NC(=O)c2cc3c(-c4csc(-c5ccccc5)n4)ccc(OC)c3o2)cc1 | 11 |  | 6 |  |  |  |  |  |  |
| COc1ccc(-c2ccccc2)c2cc(NC(=O)Nc3ccc(F)cc3)oc12 | 37 |  | 22 |  |  |  |  |  |  |
| CCOC(=O)c1ccc(-c2ccc(OC)c3oc(C(=O)Nc4ccccc4)cc23)cc1 | -2 |  |  | -8 |  |  |  |  |  |
| COC(=O)c1ccc(OC)c2oc(C(=O)Nc3cccc(F)c3)cc12 | 58 | 48 | 14 | 86 |  |  |  |  |  |
| COc1ccc(-c2ccc(Cl)cc2)c2cc(C(=O)Nc3ccc(Cn4ccnc4)cc3)oc12 | 33 |  | 8 |  |  |  |  |  |  |
| COc1ccc(-c2ccccc2)c2cc(C(=O)Nc3c(Cl)cncc3Cl)oc12 | 101 | 74 | 83 |  |  |  |  |  |  |
| COc1ccc(-c2ccccc2)c2cc(C(=O)Nc3ccc(Cn4ccnc4)cc3)sc12 | 20 |  | 25 |  |  |  |  |  |  |

— ChEMBL document CHEMBL1159038, “Synthetic studies on selective adenosine A2A receptor antagonists: synthesis and structure-activity relationships of novel benzofuran derivatives” (Bioorg Med Chem Lett, 2010)
